# Bioassay records from PubChem.
# APJ agonist: agonists of human apelin receptor APJ, primary screen, CHO-K1 cells, PathHunter beta-arrestin, luminescence | 0.11% of 330,000 active | AID 2520, 2010 | P35414 | activation, % at 20 µM | 0% DMSO wells, 100% apelin;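 active means activation more than six SD over the plate average, tested at 20 µM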
#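 Test system – PathHunter CHO-K1 APJ (AGTRL-1) beta-arrestin reporter cells · Input – 1000 cells/well · Compound – single test compound dose, 20 µM final, 1% DMSO · Times – compound stimulation 90 min at 25 °C, detection 60 min · Technique – beta-gal luminescence · Read-out basis – APJ–arrestin association signal · Control set – negative DMSO alone, positive Apelin-13 at 10 nM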
# CCR6 antagonist: CCR6 receptor antagonists, primary screen, cell-based, CHO-K1, luminescence, beta-arrestin, uHTS | 0.49% of 340,000 active | C-C chemokine receptor type 6 (Homo sapiens), P51684 | CHO-K1 CCR6 PathHunter beta-arrestin, CCL20-stimulated | inhibition, % at 20 µM | AID 493098, 2011;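 active means compounds whose inhibition of the agonist-driven luminescence signal at 20 µM reaches about 50%, limit read from the data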;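 further: cells stimulated with CCL20 at 14 nM final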
# Target sequence (P51684 whole entry, looked up): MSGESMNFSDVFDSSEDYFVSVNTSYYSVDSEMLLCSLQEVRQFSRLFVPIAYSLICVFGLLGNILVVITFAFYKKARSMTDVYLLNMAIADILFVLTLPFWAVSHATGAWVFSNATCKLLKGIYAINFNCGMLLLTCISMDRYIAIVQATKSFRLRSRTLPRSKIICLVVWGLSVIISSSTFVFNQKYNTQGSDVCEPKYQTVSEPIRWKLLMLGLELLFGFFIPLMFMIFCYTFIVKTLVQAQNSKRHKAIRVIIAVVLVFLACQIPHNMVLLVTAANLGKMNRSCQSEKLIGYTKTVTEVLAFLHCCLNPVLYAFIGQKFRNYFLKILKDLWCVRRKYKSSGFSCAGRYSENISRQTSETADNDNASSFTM
# CXCR6 inh: CXCR6 receptor inhibitors, primary screen, cell-based, beta-arrestin, luminescence, CHO-K1 PathHunter, 1536-well; inhibition, % at 20 µM; 0.36% of 360,000 active; AID 602244, 2012; in the data active means inhibition above about 34%, passing the limit was not always enough;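 further: antagonist mode with CXCL16 agonist at 10 nM final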
# EBI2 block: EBI2 receptor antagonists, beta-arrestin recruitment, primary screen, cell-based, luminescence, 7a,25-OHC stimulation, uHTS | G-protein coupled receptor 183 (Homo sapiens), P32249 | 0.81% of 360,000 active | 7a,25-OHC stimulated | inhibition, % at 5 µM; in the data active means inhibition above about 38%;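 further: enzyme fragment complementation signal reports receptor beta-arrestin coupling in cells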
# APJ antagonist: antagonists of human apelin receptor APJ, primary screen, CHO-K1 cells, beta-arrestin complementation, luminescence. P35414. inhibition, % at 20 µM. 0.32% of 330,000 active. AID 2521, 2010;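 active means inhibition above about 40% at 20 µM, limit read from the data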;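 further: cells challenged with 10 nM apelin-13 agonist together with compound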
# EBI2 antag conf: EBI2 antagonist hit retest, beta-arrestin, confirmation, cell-based, single concentration, luminescence, 7a,25-OHC stimulation; shares compounds with EBI2 block; 7a,25-OHC antagonism; inhibition, % at 5 µM; 29% of 2,400 active; AID 651997, 2013;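 active means inhibition of at least 50%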
# EBI2 agonist: EBI2 agonist activity of antagonist hits, confirmation, counter-screen for EBI2 antagonist project, cell-based, single concentration, agonist mode, luminescence | 2,400 tested, under 10 active | shares compounds with EBI2 block | EBI2-expressing cells, 60 min; 0% vehicle, 100% 7α,25-dihydroxycholesterol control | activation, % at 5 µM | AID 652000, 2013;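 active means activation of at least 50%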
# bGal cs: E. coli beta-galactosidase enzyme inhibition, confirmation, counter-screen for EBI2 antagonist project, biochemical, luminescence, single concentration; shares compounds with EBI2 block; purified beta-galactosidase, luminescent Galacton Star, 15 min; inhibition, % at 5 µM; 1% of 2,400 active; AID 652176, 2013;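 active means replicate-average signal at least 3 plate SD below neutral wells, shown as high inhibition, flagging enzyme-inhibiting false positives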;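 further: higher means stronger loss of beta-gal luminescence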
# Numbers stand for hits; . = inactive; / = not tested or not shown. Most compounds without a hit are left out; they make up all but 1.5% or so of the library.
SMILES,APJ agonist,CCR6 antagonist,CXCR6 inh,EBI2 block,APJ antagonist,EBI2 antag conf,EBI2 agonist,bGal cs
CN(Cc1nc(-c2ccccc2)no1)C1CCOCC1,.,.,.,.,.,/,/,/
NC(=O)C1CCN(c2oc(/C=C/c3ccc(F)cc3)nc2S(=O)(=O)c2ccccc2)CC1,.,.,.,.,.,/,/,/
COc1cc(/C=N/NC(=O)CSc2cc(C)c(Br)cc2C)ccc1O,.,.,.,59,.,.,.,.
COc1ccc(N(CC(=O)NCCOc2ccccc2)S(=O)(=O)c2ccc(C)cc2)cc1,.,.,.,87,.,64,.,.
COc1ccc(C(=O)C(=O)N2CCC(c3ccccc3)CC2)cn1,/,/,/,42.9,/,.,.,.
S=C(NCCc1ccccc1)N1CCN(C(c2ccccc2)c2ccccc2)CC1,.,.,.,54.4,.,.,.,.
CCOC(=O)N1CCN(C(=O)c2cc3c(=O)[nH]c4ccccc4c3s2)CC1,.,.,.,77.0,.,70.0,.,.
CCOC(=O)C1=C(O)/C(=C/c2cc(OC)c(O)c(OC)c2)SC1=Nc1ccc(OC)cc1,/,.,.,49,/,.,.,.
Cc1[nH]c2ccc(C(=O)N3CCN(c4ccc(F)cc4)CC3)cc2c1C,.,.,.,78.1,.,72.2,.,.
CC(C)N(Cc1nnc(-c2ccccc2Cl)o1)C(=O)COc1cccc(Cl)c1,/,/,.,.,/,/,/,/
O=c1c2ccccc2c(=O)n(-c2ccccc2)n1-c1ccccc1,/,.,.,.,/,/,/,/
Cc1ccc(S(=O)(=O)c2nc(-c3ccccc3)oc2N2CCC(C(N)=O)CC2)cc1,.,.,.,.,.,/,/,/
Cc1ccc(-c2nnc(/C=C/c3ccccc3)o2)cc1,.,.,.,48.7,.,.,.,.
Cc1ccc(C(=O)N[C@H](C(=O)NC2CCCCC2)C(C)C)cc1,.,.,.,.,.,/,/,/
CCc1ccccc1N1CC(C(=O)Nc2nccs2)CC1=O (centres undefined),.,.,.,.,.,/,/,/
CCOc1cccc(NC(=O)c2ccc(S(=O)(=O)N(C)C)cc2)c1,.,.,.,46.1,.,.,.,.
CCCn1cnc2c(sc3nc4c(cc32)CSC(C)(C)C4)c1=O,.,.,.,.,.,/,/,/
CC(C)(C)NC(=O)c1ccccc1NC(=O)C1CC(=O)N(C2CCCCC2)C1 (centres undefined),.,.,.,.,.,/,/,/
c1ccc(Nc2nc(NCC3CCCO3)c3ccccc3n2)cc1 (centres undefined),.,.,.,.,.,/,/,/
CCOC(=O)c1cnc2c(cnn2C)c1Oc1ccc(OC)cc1,.,.,.,.,.,/,/,/
COc1ccc(N(CC(=O)NCCSc2ccccc2)S(=O)(=O)c2ccccc2)c(OC)c1,.,.,.,45,.,.,.,.
COc1cccc(NC(=O)Cn2c3ccc(F)cc3c3nc4n(c(=O)c32)CCCS4)c1,.,.,.,92.4,.,71.9,.,.
O=C(/C=C/c1ccc(Cl)cc1)N1CCN(CCN2C(=O)c3cccc4cccc(c34)C2=O)CC1,/,.,.,96.7,/,80.8,.,.
CCCNC(=S)N1CCN(C(c2ccccc2)c2ccccc2)CC1,.,.,.,.,.,/,/,/
Cc1[nH]c(-c2ccc(F)cc2)cc1C(=O)N1CCN(c2ccc(Cl)cc2)CC1,.,.,.,72.5,.,.,.,.
SMILES,APJ agonist,CCR6 antagonist,CXCR6 inh,EBI2 block,APJ antagonist,EBI2 antag conf,EBI2 agonist,bGal cs
COc1ccc(OCC(=O)N2CCN(c3nnc(-c4ccc(C)cc4)c4ccccc34)CC2)cc1,.,.,.,96.1,.,83.2,.,.
O=C(c1cc2ccccc2o1)N1CCN(Cc2nc3ccccc3s2)CC1,/,/,.,68.3,/,54.6,.,.
CCOC(=O)c1cnc2cc(Cl)c(OC)cc2c1NCC1CCCO1 (centres undefined),.,.,.,41.4,.,.,.,.
CN1CCN(C(=O)/C=C\c2ccc(Cl)cc2)CC1,.,.,.,88.5,.,66.2,.,.
Cc1c(C(=O)N2CCC(N3CCSCC3)CC2)oc2c(F)cccc12,.,.,.,46.5,.,.,.,.
COc1ccc(OCC(=O)N2CCN(C(=O)c3cccc4ccccc34)CC2)cc1,.,.,.,70,.,.,.,.
O=C(CN1CCN(S(=O)(=O)c2cccc(Br)c2)CC1)NCCc1cccs1,.,.,.,38.8,.,.,.,.
Cc1c(N2C(=O)/C(=C\c3ccccc3O)SC2=S)c(=O)n(-c2ccccc2)n1C,.,.,.,.,.,/,/,/
CCOC(=O)C1=C(O)/C(=C/c2ccccn2)SC1=Nc1ccc(Cl)cc1,.,.,.,88,.,86,.,.
COc1ccccc1OCC(=O)NC1CCCc2ccccc21 (centres undefined),.,.,.,.,.,/,/,/
Cc1cccc(C)c1NC(=O)C1(C)CCC(=O)N1CCc1c[nH]c2ccccc12 (centres undefined),/,/,.,.,/,/,/,/
Cc1cccc(C)c1-n1nnnc1C(C1CC1)N1CCN(C/C=C/c2ccccc2)CC1 (centres undefined),/,/,.,44,/,.,.,.
O=C(NCc1ccc(Cl)cc1)c1cccc(S(=O)(=O)N2CCCC2)c1,.,.,.,.,.,/,/,/
O=S(=O)(c1ccccc1)N1CCN(CC(O)COc2ccc3c(c2)CCC3)CC1 (centres undefined),.,.,.,83.0,.,69.2,.,.
COc1cc(CN(C)C)cc(C=O)c1O,.,.,.,.,.,/,/,/
CCN(CC)c1ccc(NC(=O)/C=C\c2ccccc2Cl)cc1,.,.,.,48.6,.,.,.,.
CC1=C(C(=O)OCc2ccc3c(c2)OCO3)C(c2ccc(Cl)cc2)NC(=O)N1 (centres undefined),.,.,.,.,.,/,/,/
CC1CC(C)CN(c2ncc3c(n2)CC(c2ccccc2Cl)CC3=O)C1 (centres undefined),.,.,.,.,.,/,/,/
Cc1nc(-c2ccccc2)nc2n[nH]c(N)c12,.,.,.,.,.,/,/,/
